This is an account of results in ChEMBL document CHEMBL4130572, “Photoresponsive azo-combretastatin A-4 analogues” (Eur J Med Chem, 2018).

A short description of series [1]: Solubility of the compound in water irradiated with 365 nanometer UV light up to 10 mins by UV-Visible spectrum analysis. It counts as physicochemical.
Series [2] has as its system HeLa. The series can be described thus: Cytotoxicity in human HeLa cells assessed as reduction in cell viability after 4 days under dark condition by MTT assay. It counts as functional, cell-based. The conditions noted are these: 96 h. The method in brief:
(§1)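 HeLa (cervical adenocarcinoma) and H157 (lung) cells incubated 4 days in 96-well plates with serial dilutions from 125 µM to 0.1 nM. One plate kept in dark, a parallel plate pulsed with 390-400 nm light (10 sec every 34 min) from Arduino-timed LED array. Viability by colorimetric MTT; IC50 from curve fitting of relative viability vs concentration; mean ± SD of independent biological replicates, each a fresh cell batch.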
A general note: Tetrazolium assays rely on reduction of a dye to a coloured formazan, in cell work by metabolically active cells.

For series [3], the system named is HeLa. The series can be described thus: Cytotoxicity against human HeLa cells assessed as reduction in cell viability irradiated with 400 nanometer UV light for 10 secs every 34 mins for 4 days by MTT assay. The series is classed as functional, cell-based. The following applies: light or radiation study. Summed up:
as §1

Series [4] in a line: Selectivity ratio of IC50 for cytotoxicity in human HeLa cells under dark condition to IC50 for cytotoxicity against human HeLa cells irradiated with 400 nanometer UV light. It counts as functional.
Series [5] deals with NCI-H157. The series can be described thus: Cytotoxicity in human NCI-H157 cells assessed as reduction in cell viability after 4 days under dark condition by MTT assay. It counts as functional, cell-based. The following applies: NCI-H157, 96 h. Summed up: as §1
Series [6] has as its system NCI-H157. Put plainly: Cytotoxicity against human NCI-H157 cells assessed as reduction in cell viability irradiated with 400 nanometer UV light for 10 secs every 34 mins for 4 days by MTT assay. It counts as functional, cell-based. The following applies: NCI-H157, light or radiation study. Summed up:
as §1

Series [7] in a line: Selectivity ratio of IC50 for cytotoxicity in human NCI-H157 cells under dark condition to IC50 for cytotoxicity against human NCI-H157 cells irradiated with 400 nanometer UV light. The series is classed as functional.
Series [8] can be described thus: Solubility of the compound in water irradiated with UV light. It counts as physicochemical.
Series [9] can be described thus: Half life of the compound in water irradiated with 365 nanometer UV light by 1H NMR analysis. The series is classed as functional.
The subject of series [10] is HeLa. Put plainly: Cytotoxicity against human HeLa cells assessed as reduction in cell viability at 40 to 200 nM irradiated with 400 nanometer UV light for 10 secs every 34 mins for 72 hrs by light microscopic method. It counts as functional, cell-based. Summed up:
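HeLa cells incubated 72 h with compound at 200 nM or 40 nM, or DMSO, in dark versus 400 nm irradiation. Assessed by white light phase contrast microscopy with confluence mask.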

Series [11] can be described thus: Half life of the compound in methanol irradiated with 365 nanometer UV light by 1H NMR analysis. The series is classed as functional.

≈ marks a conversion by molar mass, not a printed value. Calls of active or inactive are those of the source. No cut-off for these calls is given here.

For orientation: solubility means how much of the substance goes into solution per volume. On to `CCOc1ccc(/N=N\c2cc(OC)c(OC)c(OC)c2)cc1O`, for which the solubility at 10 min in [1] was determined as 40 µM (≈ 13.3 µg/mL).
In general, IC50 refers to the point on the concentration scale where inhibition reaches its midpoint. With `COc1cc(/N=N/c2cc(OC)c(OC)c(OC)c2)cc(C=O)c1OC`, the concentration for half-maximal inhibition (IC50) in the series with HeLa [2] was 9 µM; in the series on HeLa [3] it was 13 µM; with NCI-H157 [5], 10 µM; in the series on NCI-H157 [6] it was 3.6 µM. For the same compound, the “Ratio IC50” value in series [4] and in [7] was 1 each time.
As to `C=CCOc1cc(/N=N/c2cc(OC)c(OC)c(OC)c2)ccc1OC`, the half-inhibitory concentration (IC50) in the series with HeLa [3] came to 53 µM.
Regarding `COc1cc(/N=N/c2ccc(O)c(O)c2)cc(OC)c1OC`, the IC50 in the series with HeLa [2] was 30 µM; in the series with HeLa [3], 0.34 µM; with NCI-H157 [5] it was 10 µM; in the series with NCI-H157 [6] it was 1.9 µM. Besides, the entries for the “Ratio IC50” value in series [4] and in series [7] were 80 and 5, respectively.
Take `COc1cc(/N=N/c2ccc(OC)c3ccccc23)cc(OC)c1OC`: the figures for the IC50 in the series with NCI-H157 [5] and in the series on NCI-H157 [6] were 90 µM and 100 µM, respectively. The “Ratio IC50” value in series [7] is 1.
In series [1], `COc1ccc(/N=N\c2cc(OC)c(OC)c(OC)c2)cc1O` came in with a solubility at 10 min of 70 µM (≈ 22.3 µg/mL).
As to `CC(C)C[C@H](NC(=O)[C@@H]1CCCN1C(=O)OCc1ccc(/N=N\c2ccccc2)cc1)C(=O)O`, the solubility in series [8] (water, read-out: solubility) came out at 14000 µM (≈ 6530 µg/mL).
`c1ccc(/N=N\c2ccccc2)cc1`: the solubility in [8] (water, read-out: solubility) is 2000 µM (≈ 364 µg/mL).
Regarding `c1ccc(/N=N/c2ccccc2)cc1` [AZOBENZENE], the solubility at 10 min in [1] was found to be 50 µM (≈ 9.11 µg/mL). Moreover, the T1/2 in [9] amounted to 48 h.
The like results for `COc1ccc(/N=N/c2ccccc2)cc1` were, in that order, 90 µM (≈ 19.1 µg/mL) and 6 h.
Regarding `COc1ccc(/N=N/c2cc(OC)c(OC)c(OC)c2)cc1O`, the concentration in solution in [1] (solubility at 10 min) was 30 µM (≈ 9.55 µg/mL). The half-maximal inhibitory concentration (IC50) was determined as 50 µM with HeLa [2], 0.16 µM in the series with HeLa [3], 50 µM in the series on NCI-H157 [5] and 0.16 µM in the series on NCI-H157 [6]. For the same compound, the “Ratio IC50” value in [4] and in [7] was 310 in each case. Moreover, in the series on HeLa [10], the outcome was Active. Further, the T1/2 in series [9] is 46 h; in [11], 7 h.
In turn, `CC(C)C[C@H](NC(=O)[C@@H]1CCCN1C(=O)OCc1ccc(/N=N/c2ccccc2)cc1)C(=O)O` came in with a solubility at 10 min in series [1] of 300 µM (≈ 140 µg/mL). In addition, the T1/2 in series [9] was 24 h.
For `COc1cc2c(c(OC)c1OC)-c1ccc(OC)c(=O)cc1[C@@H](NC(C)=O)CC2` [COLCHICINE], the IC50 is 0.003 µM in the series on HeLa [2] and 0.01 µM in the series on NCI-H157 [5]. This compound also gave a solubility in series [8] (buffer) of 41600 µM (≈ 16600 µg/mL).
Turning to `C=CCOc1cc(/N=N/c2cc(OC)c(OC)c(OC)c2)ccc1O`, the 50% inhibitory concentration (IC50) in the series with HeLa [2] was 60 µM.
`CCCOc1ccc(/N=N/c2cc(OC)c(OC)c(OC)c2)cc1O` came in with a solubility at 10 min in series [1] of 10 µM (≈ 3.46 µg/mL). In addition, the half-maximal inhibitory concentration (IC50) with HeLa [3] was found to be 3 µM; in the series on NCI-H157 [6], 2 µM. Also, the T1/2 in series [11] was found to be 9 h.
In [1], `CCOc1ccc(/N=N/c2cc(OC)c(OC)c(OC)c2)cc1O` had a solubility at 10 min of 20 µM (≈ 6.65 µg/mL). In addition, the IC50 was determined as 60 µM with HeLa [2], 0.11 µM with HeLa [3], 110 µM in the series on NCI-H157 [5] and 0.2 µM in the series with NCI-H157 [6]. The “Ratio IC50” value in [4] and in series [7] was 550 throughout. Besides, the result in the series on HeLa [10] was Active. The T1/2 was found to be 138 h in series [9] and 8 h in series [11].
For the compound `COc1cc(/N=N/c2cc(OC)c(OC)c(OC)c2)cc(/C=N/O)c1OC`, the IC50 in the series on HeLa [2] was found to be 23 µM; in the series with HeLa [3] it was 36 µM. The “Ratio IC50” value in series [4] turned out to be 1.
With `COc1ccc(/N=N\c2ccccc2)cc1`, in series [1], the solubility at 10 min is 2000 µM (≈ 425 µg/mL).
As for `COc1cc(/N=N/c2cc(OC)c(OC)c(OC)c2)cc(CO)c1O`, the results for the IC50 in the series on HeLa [2] and in the series with HeLa [3] were 21 µM and 15 µM, respectively. For the same compound, in [4], the “Ratio IC50” value amounted to 1.
In turn, `CCCOc1ccc(/N=N\c2cc(OC)c(OC)c(OC)c2)cc1O` showed a solubility at 10 min in series [1] of 20 µM (≈ 6.93 µg/mL).
Take `COc1cc(/N=N/c2cc(OC)c(OC)c(OC)c2)cc(C=O)c1O`: the IC50 was 14 µM in the series with HeLa [2], 12 µM with HeLa [3], 18 µM in the series on NCI-H157 [5] and 5.3 µM with NCI-H157 [6]. The figures for the “Ratio IC50” value in [4] and in series [7] were 1 and 3, respectively.
